High-throughput results as filed in PubChem BioAssay.
This is a sample that favours compounds with a hit; in the whole collection about 1.4% have one here.
STK33 kinase inh = inhibitors of purified STK33 kinase, primary screen, biochemical, ADP-Glo luminescence, homogeneous, cell-free | AID 2661, 2010 | MBP phosphorylation | Serine/threonine-protein kinase 33 (Homo sapiens), Q9BYT3 | 320,000 compounds, 0.073% hits | inhibition, % at 10 µM;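 active = inhibition at or above 25%, using the most active replicate where run in duplicate; inactive = inhibition below 25%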
CDK5 inh = inhibitors of human CDK5/p35 kinase, primary screen, biochemical, single concentration. 330,000 compounds, 0.01% hits. AID 488839, 2010. Cyclin-dependent kinase 5 (Homo sapiens) + Cyclin-dependent kinase 5 activator 1 (Homo …. Recombinant CDK5/p35, ADP-Glo luminescence, 60 min. inhibition, % at 10 µM;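 active = highest replicate inhibition of at least 50% and at least 75% of replicates reaching 50%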;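 note: plate controls were DMSO neutral control for no effect and GW8510 at 10 µM for full effect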
GSK3 alpha inh = blockers of GSK3A enzyme activity – biochemical, luminescence, cell-free homogeneous, HTS, primary screen; inhibition, % at 10 µM; 320,000 compounds, 0.1% hits; Glycogen synthase kinase-3 alpha (Homo sapiens), P49840; GSK-3 alpha kinase, ADP-Glo luminescence, 60 min;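 active = more than half of replicates show inhibition above 20%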;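 note: GST-tagged GSK-3 alpha with peptide substrate and 25 µM ATP; 0% = DMSO neutral wells and 100% = GW8510 positive control wells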
Target sequence (P49840 whole entry, looked up): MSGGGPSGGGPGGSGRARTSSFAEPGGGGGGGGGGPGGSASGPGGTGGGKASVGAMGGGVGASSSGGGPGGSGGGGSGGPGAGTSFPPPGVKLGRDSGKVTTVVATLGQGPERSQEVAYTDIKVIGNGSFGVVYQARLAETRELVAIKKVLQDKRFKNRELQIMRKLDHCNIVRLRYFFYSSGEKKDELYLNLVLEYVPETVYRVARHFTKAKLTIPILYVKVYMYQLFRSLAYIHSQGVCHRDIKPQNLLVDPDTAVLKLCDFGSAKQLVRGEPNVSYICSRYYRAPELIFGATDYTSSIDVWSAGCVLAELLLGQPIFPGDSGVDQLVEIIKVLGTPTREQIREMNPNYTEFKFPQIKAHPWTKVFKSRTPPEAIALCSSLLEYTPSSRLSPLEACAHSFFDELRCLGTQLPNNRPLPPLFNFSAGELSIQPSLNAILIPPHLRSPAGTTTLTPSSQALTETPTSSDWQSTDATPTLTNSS
HIV Env fusion = inhibitors of HIV-1 Env-driven cell-cell fusion, primary screen, HeLa-JRFL effector, CEM21 target cells, luciferase. inhibition, % at 12.3 µM. 360,000 compounds, 1.1% hits;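 active = mean replicate inhibition score of at least 50 and every replicate individually at or above 50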;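 note: 0% = plate neutral controls and 100% = maraviroc near 300 nM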
GSK3B inh = human GSK3beta kinase inhibitors, primary screen, biochemical, cell-free homogeneous, HTS. Glycogen synthase kinase-3 beta (Homo sapiens), P49841. GST-GSK3beta kinase, ADP-Glo luminescence, 60 min; hits give low values. activity score (negative = inhibition), % at 10 µM. 300,000 compounds, 0.038% hits. AID 2097, 2009;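 active = more than half of replicate wells score below -50%, meaning over 50% inhibition versus plate controls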;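 note: 0% = median DMSO wells and -100% = median GW8510 positive control wells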
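Assay system: GST-tagged human GSK3beta kinase, cell-free; Input: 1.6 ng GSK3beta; Medium: Tris/MgCl2 kinase buffer; Timing: 60 min enzyme reaction, room temperature; Signal: ADP-Glo luminescence quantifying ADP generated by kinase; Evaluation: score relative to plate controls; Benchmarks: DMSO neutral wells and GW8510 at 20 µM as positive.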
GSIS activator = GLuc luminescence reporter in INS-1E cells, primary screen for activators of glucose-dependent secretion of insulin; INS-1E GLuc reporter insulin secretion, 2-3 h; activation, % at 16.6 µM; 370,000 compounds, 0.61% hits; AID 743287, 2014;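 active = lowest replicate activation of at least 40%, so every replicate reaches that level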;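 note: 0% = median of neutral control wells and 100% = median of IBMX positive control wells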
Active calls of the source: *; x = not tested or not shown; [ ] = dose if it differs, or a comment.

SMILES	STK33 kinase inh	CDK5 inh	GSK3 alpha inh	HIV Env fusion	GSK3B inh	GSIS activator
Cc1ccc(CC2(OCCN(C)C)CCC(C(C)(C)C)CC2)cc1 (configuration not stated)	x	0.8	x	7.3	x	750.2*
Cc1ccccc1S(=O)(=O)N1CC[C@@H]2[C@H](CO)Nc3ccc(C#Cc4ccccc4)cc3[C@@H]21	x	x	x	x	x	27.1
Cc1noc(C)c1S(=O)(=O)N(C)C[C@@H]1Oc2ccc(NC(=O)Cc3ccccc3)cc2CC(=O)N([C@H](C)CO)C[C@@H]1C	x	x	x	64.9*[16.7 µM]	x	-30.7
COc1ccc(/C=C2/S/C(=N/S(=O)(=O)Cc3ccccc3)NC2=O)cc1OC	-1.0	0.1	-6.6	-13.5	-4.8	78.8*
COc1cccc(-c2ccc3c(c2)O[C@@H](CN(C)C(=O)c2ccccc2F)[C@@H](C)CN([C@H](C)CO)S3(=O)=O)c1	x	x	x	32.3[16.7 µM]	x	-19.6
C[C@H]1CN([C@@H](C)CO)C(=O)Cc2cc(NS(=O)(=O)c3ccc(Cl)cc3)ccc2O[C@@H]1CN(C)S(=O)(=O)c1cn(C)cn1	x	x	x	4.0[16.7 µM]	x	7.1
CC(C)Oc1ccc(C(=O)Nc2nc3ccccc3[nH]2)cc1	1.6	4.5	-1.2	57.3*	x	-3.8
CC(=O)C1=C(C)N(Cc2ccc(Cl)cc2)C(=S)NC1c1ccc(Cl)cc1 (configuration not stated)	x	x	x	60.1*	x	-32.4
COC(=O)[C@]12C[C@H](CC(=O)N3CCC(c4ccccc4)CC3)C(=O)N(CCC3=CCCCC3)C1=C[C@H](C(C)(C)C)O[C@@H]2C	x	x	x	2.5	x	x
CCOC(=O)c1cnc(-n2nc(C)cc2C)nc1NC1CCCCC1	-0.7	-0.2	-2.1	105.2*	0.9	x
CCOc1cc(C2C3=C(CCCC3=O)OC3=C2C(=O)CCC3)cc([N+](=O)[O-])c1O	-1.0	-1.8	0.4	-6.7	0.8	58.4*
CC(C)CC#Cc1cnc2c(c1)C(=O)N([C@H](C)CO)C[C@H](C)[C@H](CN(C)Cc1cccc(C(=O)O)c1)O2	x	x	x	x	x	1.1
CC(C)NC(=O)Nc1ccc2c(c1)C(=O)N([C@H](C)CO)C[C@@H](C)[C@H](CN(C)C(=O)CCCN(C)C)OCCCC[C@@H](C)O2	x	x	x	-7.0[16.7 µM]	x	7.4
Cc1ccc2nc(-c3ccc(NC(=O)COC(=O)c4ccco4)cc3)sc2c1	-0.8	-0.4	-2.7	-125.6	-1.4	91.4*
COc1cccc(-c2nnc3sc(C4CCCCC4)nn23)c1	-0.8	0.5	19.9	122.8*	-27.9	x
C/C=C/c1ccc([C@@H]2[C@H](CO)N(CCC(F)(F)F)C23CN(C(C)=O)C3)cc1	x	x	x	x	x	-0.8
COc1ccc(S(=O)(=O)Nc2ccc3c(c2)OCO3)cc1C(=O)O	-1.5	-1.4	-1.3	-27.1	2.5	25.5
COCCn1c(SCC(=O)Nc2ccc(Cl)c(S(=O)(=O)N(C)C)c2)nc2ccccc21	-3.0	0.5	1.5	60.2*	-1.7	x
O=C(Nc1ccc([N+](=O)[O-])cc1)Nc1ccc(OC(F)F)c(Cl)c1	-0.1	-0.4	1.3	42.6	x	173.9*
COCC(=O)Nc1ccc2c(c1)OC[C@H](C)N(Cc1cncnc1)C[C@@H](C)[C@@H](OC)CN(C)C2=O	x	x	x	x	x	2.1
CCOC(=O)Cn1c(COc2ccccc2OC)[n+](C)c2ccccc21	-3.1	x	0.7	-11.4	3.0	x
O=C1C(c2ccncc2)=C(O)c2ccccc21	26.9*	2.9	3.8	x	-1.9	x
COC(=O)C1=C(C)N(Cc2ccc(F)cc2)C(=S)NC1c1ccc(Cl)cc1 (configuration not stated)	x	x	x	58.8*	x	-3.2
O=C(Nc1cc(S(=O)(=O)N2CCCCC2)ccc1O)c1ccccc1NS(=O)(=O)c1ccc(F)cc1	-1.3	-1.1	-3.3	6.0	4.9	-51.0
COc1ccc(NC(=O)Nc2ccc3c(c2)N(C)C(=O)CS3)cc1Cl	1.0	0.7	-0.7	75.8*	2.4	x
SMILES	STK33 kinase inh	CDK5 inh	GSK3 alpha inh	HIV Env fusion	GSK3B inh	GSIS activator
CCOc1ccc(-n2c(SCC(=O)Nc3nccs3)nc3c(c2=O)SCC3)cc1	-0.8	-0.1	-1.3	-30.9	-2.2	x
CC(C)c1ccc(NC(=O)C2=CC=CN3CCS(=O)(=O)N=C23)cc1	x	0.4	x	-26.8	x	50.3*
C[C@H]1CN([C@@H](C)CO)C(=O)Cc2cc(NC(=O)Nc3ccc(F)cc3)ccc2O[C@@H]1CN(C)Cc1ccncc1	x	x	x	x	x	-11.0
COc1ccc(/C=C/C2=NNC(=O)CC2)cc1	0.1	1.7	1.2	59.8*	-1.9	-0.3
NC(=O)N/N=C/c1c(O)ccc2oc3c(c12)CCCC3	74.6*	90.2*	85.4*	24.2	-6.2	-36.8
O=C(Nc1ccccn1)c1ccc(CN(c2ccccc2)S(=O)(=O)c2ccccc2)cc1	0.8	-0.5	3.0	-21.3	3.2	13.8
C[C@H](CO)N1C[C@H](C)[C@H](CN(C)Cc2ccc(C(F)(F)F)cc2)OCCCC[C@H](C)Oc2ccc(NC(=O)Nc3ccccc3)cc2C1=O	x	x	x	72.8*[16.7 µM]	x	11.7
COc1cccc(Cn2c(-c3nonc3N)nc3ccccc32)c1	-0.9	-0.4	-0.6	x	-1.6	x
CCN(C[C@H]1N[C@@](C)(C(=O)OC)[C@H]2C(=O)N(Cc3ccccc3)C(=O)[C@@H]12)C(=O)Nc1ccccc1	x	1.9	x	126.9*	x	23.5
Clc1ccc(OCCN2CCN(c3ncnc4sccc34)CC2)cc1	-0.2	1.9	4.9	98.8*	-1.7	x
COc1ccc2nc3c(cc2c1)c(NC(=O)C1CCCO1)nn3CC(C)C (configuration not stated)	1.1	28.4	98.8*	x	-88.3*	x
CCCN1C[C@@H](C)[C@@H](OC)CN(C)C(=O)c2ccc(NC(=O)c3cnccn3)cc2OC[C@H]1C	x	x	x	x	x	-0.6
C=C1CCN([C@@H](Cc2ccccc2)C(=O)Nc2ccc(OC)cc2)S(=O)(=O)c2ccccc21	-0.4	0.3	1.0	105.4*	3.1	-12.5
C[C@H](CO)N1C[C@H](C)[C@H](CN(C)S(=O)(=O)c2ccc(C#N)cc2)Oc2ncc(-c3cc4ccccc4o3)cc2C1=O	x	x	x	x	x	-18.1
CCOc1ccc2c(c1)-c1c(ssc1=S)C(C)(C)N2C(=O)c1ccco1	-0.6	-2.0	-0.9	71.5*	3.5	-4.6
